The text below walks through data of ChEMBL document CHEMBL1126255, “Excitatory amino acid receptor ligands. Synthesis and biological activity of 3-isoxazolol amino acids structurally related to homoibotenic acid” (J Med Chem, 1992).

In general, pIC50 refers to the IC50 on a negative log10 scale, so that one unit is a factor of ten.

Assay [1] addresses Glutamate NMDA receptor. The assay is described as follows: Concentration required for 50% inhibition of [3H]-CPP binding to N-methyl-D-aspartate glutamate receptor in rat cortical slice preparation. A digest of the protocol:
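Rat brain membranes prepared by the Ransom and Stec method. [3H]CPP binding run per an earlier protocol, but ended by filtration through GF/B filters presoaked in 0.1% polyethyleneimine instead of centrifugation. At least three independent experiments per value.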

The target of assay [2] is Glutamate NMDA receptor. The assay is described as follows: Concentration required for 50% inhibition of [3H]-MK-801 binding to N-methyl-D-aspartate glutamate receptor in rat cortical slice preparation. A digest of the protocol: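 Fully stimulated rat brain membranes prepared by the Ransom and Stec method. Otherwise per an earlier protocol. At least three independent experiments per value.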

The target of assay [3] is T1, Glutamate receptor ionotropic, AMPA (Rattus norvegicus, UniProt P19490+P19491+P19492+P19493). Description: Concentration required for 50% inhibition of [3H]Glu binding to AMPA receptor in rat cortical slice preparation in the presence of 2.5 mM CaCl2.
For assay [4], the target named is T1, Glutamate receptor ionotropic, AMPA. Description: Concentration required for 50% inhibition of [3H]AMPA binding to AMPA receptor in rat cortical slice preparation.
The target in assay [5] is Glutamate receptor ionotropic, kainate. The assay is described as follows: Concentration required for 50% inhibition of [3H]-kainic acid binding to ionotropic glutamate receptor ionotropic kainate in rat cortical slice preparation.

pIC50: −log10 of the molar value.

In the case of `CC(C)(C)c1onc(O)c1CC(N)C(=O)O` (configuration not stated), the pIC50 at Glutamate NMDA receptor [1] and at Glutamate NMDA receptor [2] was below 4.00 throughout.

Regarding `NC(Cc1onc(O)c1CCO)C(=O)O` (configuration not stated), the pIC50 was 6.85 in assay [3]; 5.70 in assay [4]; below 4.00 at Glutamate NMDA receptor [1]; below 4.00 at Glutamate NMDA receptor [2]; below 4.00 in assay [5].

As for `CCCCc1c(O)noc1CC(N)C(=O)O` (configuration not stated), the pIC50 in assay [3] is 6.74; in assay [4], 5.70; at Glutamate NMDA receptor [1], below 4.00; at Glutamate NMDA receptor [2] it was below 4.00; in assay [5], below 4.00.

In the case of `CCCCCCCCc1c(O)noc1CC(N)C(=O)O` (configuration not stated), the pIC50 in assay [3] was 7.70; in assay [4] it was below 4.00; on Glutamate NMDA receptor [1], below 4.00; on Glutamate NMDA receptor [2], below 4.00; in assay [5] it was below 4.00.

In the case of `Cc1c(O)noc1CC(N)C(=O)O` (configuration not stated), the pIC50 in assay [3] was 6.74; in assay [4] it was 6.22; on Glutamate NMDA receptor [1], below 4.00; on Glutamate NMDA receptor [2] it was below 4.00; in assay [5] it was below 4.00.
